Hits are enriched below; roughly 1.5% of the tested compounds scored in any of these assays.
PKA-R2B activ = activators of PKA-R2B holoenzyme, primary screen, biochemical, fluorescence polarization, Cy5-IP20, human; PKA-R2B holoenzyme dissociation; R2B truncated from residue 108, S112A mutant; 0% DMSO only, 100% 113 µM cGMP; activation, % at 11.4 µM; hit rate 0.079% among 340,000;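 active = activation above a cutoff set at the mean over all compounds plus 3 SD, cut at about 18% in these data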;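 note: higher means more holoenzyme dissociation and a rise in polarization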
Target sequence (P31323 whole entry, looked up, other chains not shown, the tested form may be a part): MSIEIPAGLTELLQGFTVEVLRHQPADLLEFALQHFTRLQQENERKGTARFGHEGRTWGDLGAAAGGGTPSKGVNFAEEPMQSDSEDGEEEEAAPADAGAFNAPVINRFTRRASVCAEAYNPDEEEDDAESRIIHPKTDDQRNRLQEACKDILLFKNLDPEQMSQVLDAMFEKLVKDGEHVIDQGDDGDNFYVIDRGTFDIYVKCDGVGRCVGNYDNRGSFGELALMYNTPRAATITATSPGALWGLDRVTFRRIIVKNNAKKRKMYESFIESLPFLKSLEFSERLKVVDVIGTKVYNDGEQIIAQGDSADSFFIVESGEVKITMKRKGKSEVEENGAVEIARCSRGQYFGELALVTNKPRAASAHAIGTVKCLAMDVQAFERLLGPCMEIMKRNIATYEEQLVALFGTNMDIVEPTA
PKA-R1A activ = activators of PKA-R1A holoenzyme, primary screen, biochemical, fluorescence polarization, Cy5-IP20, bovine R1A, mouse PKAc; PKA-R1A dissociation; scaled: DMSO 0%, 113 µM cGMP 100%; cAMP-dependent protein kinase type I-alpha regulatory subunit (Bos taurus) + …; AID 504707, 2011; activation, % at 11.4 µM; hit rate 0.083% among 340,000;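 active = percent activation above the mean of all tested compounds plus 3 SD, cut at about 19% in these data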;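 note: higher means more PKAc released from R1A so a rise in polarization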
S100A4 inh HTS = inhibitors of S100A4-myosin IIA peptide binding, primary screen, biochemical, fluorescence polarization, TAMRA-MyoIIA peptide. Protein S100-A4 (Homo sapiens), P26447. inhibition, % at 10.7 µM. hit rate 0.14% among 360,000. AID 652163, 2013;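 active = mean inhibition of at least 70% across replicates, with every replicate also reaching that level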
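Material: S100A4 monomer protein / Buffer or medium: 50 mM HEPES pH 7.2, 10 mM CaCl2, 100 mM KCl / Times: 5 min incubation before reading / Benchmarks: neutral control DMSO, positive control TFP / Reagent: labelled myosin peptide probe, 5 nM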
CRFBP-R2 block = antagonists of CRF-BP/CRF-R2 complex, primary screen, cell-based, HEK293, calcium dye fluorescence, uHTS; CRF-induced calcium fluorescence; inhibition, % at 11.8 µM; hit rate 0.59% among 350,000;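 active = inhibition of the ligand-induced calcium signal above about 50% at the single tested concentration, limit read from the data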
SIRT5 block = SIRT5 desuccinylase inhibitors, primary screen, biochemical, fluorescence imaging, single point, set 5; Purified SirT5, succinyl-peptide AMC, trypsin-coupled fluorescence; AID 652115, 2013; NAD-dependent protein deacylase sirtuin-5, mitochondrial (Homo sapiens), Q9NXA8; hit rate 1.1% among 330,000; inhibition, % at 15 µM; in the data active = inhibition above about 15%
Target sequence (Q9NXA8 whole entry, looked up): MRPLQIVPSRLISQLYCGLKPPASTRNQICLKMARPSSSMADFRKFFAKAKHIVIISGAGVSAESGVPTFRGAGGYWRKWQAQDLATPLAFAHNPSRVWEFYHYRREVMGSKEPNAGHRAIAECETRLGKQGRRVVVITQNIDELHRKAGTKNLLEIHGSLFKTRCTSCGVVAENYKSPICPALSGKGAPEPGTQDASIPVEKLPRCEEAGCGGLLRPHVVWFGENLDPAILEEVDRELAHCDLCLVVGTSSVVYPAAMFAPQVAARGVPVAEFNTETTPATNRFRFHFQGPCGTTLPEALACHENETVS
Large screens that a line does not name were inactive.

CN(Cc1ccccc1)C(=O)c1[nH]cnc1C(=O)NCc1ccccc1	none
C[C@H]1CN([C@@H](C)CO)S(=O)(=O)c2ccc(C#Cc3ccc(F)cc3)cc2O[C@@H]1CN(C)C	none (no result: PKA-R2B activ, PKA-R1A activ, CRFBP-R2 block)
Cn1c(SCC(=O)NCC2CCCO2)nnc1-c1ccc(Cl)cc1 (stereo not drawn)	SIRT5 block 19.2
Cc1nc(C)c(C(=O)N(c2ccccc2F)C(C(=O)NCC2CCCO2)c2ccccc2)s1 (stereo not drawn)	none
COc1ccc(/C(O)=C2/C(=O)C(=O)N(CCCN3CCOCC3)C2c2ccc(OC)cc2)cc1 (stereo not drawn)	SIRT5 block 81
CCN(Cc1ccccc1)C(=O)CSc1nc(C)cc(=O)[nH]1	SIRT5 block 22.4
CC(C)(C)OC(=O)NOCC(=O)N(Cc1ccccc1)CC(O)COc1ccccc1 (stereo not drawn)	none
CCCn1nc(C(=O)Nc2cc(S(=O)(=O)Nc3ccc(OC)cc3)ccc2O)c2ccccc2c1=O	CRFBP-R2 block 54.4 (no result: SIRT5 block)
CC(C)NC(=O)Nc1cccc2c1O[C@H](CN(C)Cc1ccc3c(c1)OCO3)[C@@H](C)CN([C@@H](C)CO)C2=O	none (no result: PKA-R2B activ, PKA-R1A activ, CRFBP-R2 block)
C[C@H]1CN([C@@H](C)CO)C(=O)c2cccc(NC(=O)C3CCOCC3)c2O[C@@H]1CN(C)CC1CC1	none (no result: PKA-R2B activ, PKA-R1A activ, CRFBP-R2 block)
O=[N+]([O-])c1ccc2c(c1)nc1n2CCCCC1	SIRT5 block 17
COCC(=O)N(C)C[C@H]1Oc2ncc(C#Cc3ccc(F)cc3)cc2C(=O)N([C@H](C)CO)C[C@H]1C	none (no result: PKA-R2B activ, PKA-R1A activ, CRFBP-R2 block)
O=c1c2c([N+](=O)[O-])cc([N+](=O)[O-])cc2sn1Cc1ccccc1	SIRT5 block 20.4
O=C(CCN1C(=O)/C(=C/c2ccco2)SC1=S)Nc1ccc(O)cc1C(=O)O	SIRT5 block 48.1
O=C(CCCN1C(=O)/C(=C/c2ccco2)SC1=S)Nc1ccccc1C(=O)O	SIRT5 block 26.5
CCCC#Cc1ccc2c(c1)O[C@H](CN(C)S(=O)(=O)c1cccc(F)c1)[C@@H](C)CN([C@@H](C)CO)S2(=O)=O	none (no result: PKA-R2B activ, PKA-R1A activ, CRFBP-R2 block)
C=C(C)CSc1nc2c(cc1C#N)CCC2	CRFBP-R2 block 64 (no result: S100A4 inh HTS, SIRT5 block)
N#Cc1cc([N+](=O)[O-])ccc1NC(=O)COC(=O)C1CC2CCCC(C1)C2=O (stereo not drawn)	none
COCC(=O)Nc1ccc2c(c1)OC[C@@H](C)N(Cc1cccc(F)c1)C[C@H](C)[C@H](OC)CN(C)C2=O	none (no result: PKA-R2B activ, PKA-R1A activ, CRFBP-R2 block)
CC(=O)c1cc(N2CCOCC2)ccc1[N+](=O)[O-]	SIRT5 block 15
Nc1cccc(-c2csc(-n3ncc(C(=O)O)c3C(F)(F)F)n2)c1	SIRT5 block 29
COC(=O)[C@]12CCCCC=C1N(CCC1=CCCCC1)C(=O)[C@H](CC(=O)NCCc1ccccc1OC)C2	SIRT5 block 16 (no result: PKA-R2B activ, PKA-R1A activ, CRFBP-R2 block)
C[C@H](CO)N1C[C@H](C)[C@@H](CN(C)Cc2ccc(C(=O)O)cc2)Oc2ccc(NS(=O)(=O)c3ccc(Cl)cc3)cc2C1=O	SIRT5 block 24 (no result: PKA-R2B activ, PKA-R1A activ, CRFBP-R2 block)
C[C@@H]1CN([C@@H](C)CO)C(=O)c2cc(Br)cnc2O[C@H]1CN(C)Cc1ccccn1	none (no result: PKA-R2B activ, PKA-R1A activ, CRFBP-R2 block)
COCC(=O)N1C[C@@H](C)[C@@H](OC)CN(C)C(=O)c2cc(NC(=O)c3cc(C)on3)ccc2OC[C@H]1C	SIRT5 block 19 (no result: PKA-R2B activ, PKA-R1A activ, CRFBP-R2 block)
C[C@H]1CN([C@@H](C)CO)C(=O)c2cc(NS(=O)(=O)c3ccccc3)ccc2O[C@H]1CN(C)C(=O)Nc1ccc(F)cc1	none (no result: PKA-R2B activ, PKA-R1A activ, CRFBP-R2 block)
CN(Cc1ccccc1)C(=O)c1[nH]cnc1C(=O)Nc1ccc(Br)cc1F	SIRT5 block 18
Cn1nc(CSc2ccccc2)c(C=O)c1Cl	SIRT5 block 15.1
C[C@@H]1CN([C@H](C)CO)C(=O)Cc2cc(NC(=O)Nc3ccc(F)cc3)ccc2O[C@H]1CN(C)C	none (no result: PKA-R2B activ, PKA-R1A activ, CRFBP-R2 block)
O=c1[nH]c(CN2CCN(S(=O)(=O)/C=C/c3ccccc3)CC2)nc2ccccc12	SIRT5 block 15.7
CC(C)NC(=O)Nc1ccc2c(c1)C(=O)N([C@H](C)CO)C[C@@H](C)[C@@H](CN(C)Cc1ccc(Oc3ccccc3)cc1)O2	none (no result: PKA-R2B activ, PKA-R1A activ, S100A4 inh HTS, CRFBP-R2 block)
O=C(CSc1nnc(NC(=O)c2ccco2)s1)Nc1cccc(F)c1	SIRT5 block 22
C[C@@H]1CN([C@@H](C)CO)C(=O)c2cc(NC(=O)CCCCCC(=O)Nc3ccccc3N)ccc2O[C@H]1CN(C)S(=O)(=O)c1ccc(F)cc1	none (no result: PKA-R2B activ, PKA-R1A activ, CRFBP-R2 block)
CC=Cc1ccc2n(c1=O)C[C@H]1[C@H](CO)[C@@H](C(=O)NCCC)N(C(=O)C3CCOCC3)[C@@H]21 (mixture of isomers)	none (no result: PKA-R2B activ, PKA-R1A activ, S100A4 inh HTS, CRFBP-R2 block)
COc1ccccc1-c1cnc2c(c1)C(=O)N([C@@H](C)CO)C[C@H](C)[C@@H](CN(C)C(=O)c1cccnc1)O2	none (no result: PKA-R2B activ, PKA-R1A activ, CRFBP-R2 block)
Cn1nc(-c2ccccc2)c(/C=N/O)c1Cl	none
Cc1ccc(S(=O)(=O)N2[C@@H](c3ccc(C(C)(C)C)cc3)C(C(=O)O)=CC[C@H]2c2ccc(Cl)cc2)cc1	SIRT5 block 16
COCC(=O)N1C[C@H](C)[C@H](OC)CN(C)C(=O)c2cc(NC(=O)C3CCC3)ccc2OC[C@@H]1C	SIRT5 block 24 (no result: PKA-R2B activ, PKA-R1A activ, CRFBP-R2 block)
O=C(Nc1ccc(F)cc1)N[C@H]1CC[C@H](CCNS(=O)(=O)c2ccccc2F)O[C@H]1CO	none (no result: PKA-R2B activ, PKA-R1A activ, CRFBP-R2 block)
CCCCCC[n+]1ccccc1/C=C/c1ccc(N(C)C)cc1	S100A4 inh HTS 93 (no result: PKA-R2B activ, PKA-R1A activ, CRFBP-R2 block)
O=c1[nH]cnc2nc(-c3ccccc3)c(-c3ccccc3)nc12	none (no result: S100A4 inh HTS, SIRT5 block)
CC(C)NC(=O)N(C)C[C@@H]1Oc2ccc(NC(=O)Nc3ccc(F)cc3)cc2CC(=O)N([C@@H](C)CO)C[C@@H]1C	none (no result: PKA-R2B activ, PKA-R1A activ, CRFBP-R2 block)
COc1cccc(C#Cc2ccc3c(c2)[C@H]2[C@H](CCN2C(C)=O)[C@H](CO)N3)c1	none (no result: PKA-R2B activ, PKA-R1A activ, CRFBP-R2 block)
C=CCNC(=O)[C@H]1[C@@H]2C(=O)O[C@@H](c3ccccc3)[C@@H](c3ccccc3)N2[C@@H](c2ccccc2OCCO)[C@]12C(=O)Nc1ccc(C#CC3(O)CCCCCC3)cc12	SIRT5 block 17 (no result: PKA-R2B activ, PKA-R1A activ, CRFBP-R2 block)
Cc1cccc(N(C(=O)c2nsc(Cl)c2Cl)C(C(=O)NC2CCCC2)c2ccc(O)cc2)c1C (stereo not drawn)	CRFBP-R2 block 91
C[C@H]1CN([C@@H](C)CO)S(=O)(=O)c2ccc(-c3cccc(C#N)c3)cc2O[C@H]1CN(C)Cc1cccc(F)c1	none (no result: PKA-R2B activ, PKA-R1A activ, CRFBP-R2 block)
C[C@@H]1CN([C@@H](C)CO)S(=O)(=O)c2ccc(C#CCC3CCCC3)cc2O[C@H]1CN(C)Cc1cccc(C(=O)O)c1	SIRT5 block 17 (no result: PKA-R2B activ, PKA-R1A activ, CRFBP-R2 block)
COc1ccc(NC(=O)C2CCN(S(=O)(=O)c3ccccc3)CC2)cc1	none

Screening data as filed in PubChem.
